Series [1] has as its system Liver microsome. As to the kind of experiment: Drug metabolism in human liver microsomes assessed as glucuronidation activity at 0.2 mM for 60 mins by ESI-MS analysis in presence of 3 mM UDP-GlcUA. To be noted: 1 h, 200 µM. Format: ADME. The procedure, abridged: (§1)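 Single-donor liver or intestinal microsomes (20 μg total protein) incubated with 0.2 mM substrate and 3 mM UDP-GlcUA for 60 min at 37°C in Tris-HCl pH 7.4, MgCl2, saccharolactone, 2% DMSO. Ethanol stop, centrifuged, HPLC analysis; triplicates.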

The nature of series [2]: Drug metabolism in human intestinal microsomes assessed as glucuronidation activity at 0.2 mM for 60 mins by ESI-MS analysis in presence of 3 mM UDP-GlcUA. Format: ADME, Intestine, Microsome. As to conditions: 1 h, 200 µM. The procedure, abridged: as §1
The nature of series [3]: Drug metabolism in human intestinal microsomes assessed as glucuronidation after 60 mins by Michaelis-Menten equation in presence of 3 mM UDP-GlcUA. The format is ADME, Intestine, Microsome. The method in brief:
(§2)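 Recombinant UGT membrane protein (5 μg; His-tagged UGT1A levels normalized by anti-His Western blot) or single-donor microsomes (20 μg) incubated with substrate 5–1000 μM and 3 mM UDP-GlcUA in […] pH 7.4, 5 mM MgCl2, 5 mM saccharolactone, 2% DMSO, 60 min, 37°C. Ethanol stop, centrifuged, HPLC-UV. Initial velocities fitted to Michaelis-Menten, Hill or substrate-inhibition models; three determinations.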

A short description of series [4]: Drug metabolism in human intestinal microsomes assessed as ratio of Vmax to Km for glucuronidation per mg of protein after 60 mins by Michaelis-Menten equation in presence of 3 mM UDP-GlcUA. Format: ADME, Intestine, Microsome. As to conditions: 1 h. The method in brief: as §2
The subject of series [5] is Liver microsome. Kind of series: Drug metabolism in human liver microsomes assessed as ratio of Vmax to Km for glucuronidation per mg of protein after 60 mins by Michaelis-Menten equation in presence of 3 mM UDP-GlcUA. As to conditions: 1 h. The format is ADME. The procedure, abridged: as §2
Series [6] is described as follows: Drug metabolism in human stomach microsomes assessed as glucuronidation activity at 0.1 mM for 60 mins in presence of 3 mM UDP-GlcUA. Format: ADME. As to conditions: 1 h, 100 µM. The procedure, abridged:
(§3)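 Microsomes from single donors (20 μg protein) incubated with 0.1 mM substrate and 3 mM UDP-GlcUA for 60 min at 37°C in Tris-HCl pH 7.4 buffer with 5 mM MgCl2, 5 mM saccharolactone and 2% DMSO. Glucuronide measured by HPLC; donor data summarized as box-and-whisker plots.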

The target of series [7] is T1, UDP-glucuronosyltransferase 1A7 (Homo sapiens, UniProt Q9HAW7).
T1 sequence (Q9HAW7 whole entry): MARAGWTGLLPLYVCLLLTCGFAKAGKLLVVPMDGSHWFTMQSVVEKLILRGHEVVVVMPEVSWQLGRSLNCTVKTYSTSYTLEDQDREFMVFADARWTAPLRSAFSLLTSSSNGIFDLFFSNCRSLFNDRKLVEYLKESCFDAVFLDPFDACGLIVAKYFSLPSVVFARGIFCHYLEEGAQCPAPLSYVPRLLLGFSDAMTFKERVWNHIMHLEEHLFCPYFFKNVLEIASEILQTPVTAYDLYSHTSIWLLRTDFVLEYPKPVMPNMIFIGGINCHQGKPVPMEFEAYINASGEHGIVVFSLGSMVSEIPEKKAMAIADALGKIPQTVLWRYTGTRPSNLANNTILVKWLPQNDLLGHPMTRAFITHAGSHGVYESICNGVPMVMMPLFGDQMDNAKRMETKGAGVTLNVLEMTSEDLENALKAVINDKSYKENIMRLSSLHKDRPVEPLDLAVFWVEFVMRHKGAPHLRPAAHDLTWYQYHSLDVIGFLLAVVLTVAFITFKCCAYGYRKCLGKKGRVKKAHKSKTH
As to the kind of experiment: Activity of human recombinant UGT1A7 expressed in baculovirus-infected Sf9 cells assessed as glucuronidation activity per mg of protein at 100 to 200 uM after 60 mins in presence of 3 mM UDP-GlcUA. Format: ADME. To be noted: sf9, 1 h. The procedure, abridged:
(§4)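 Screening: 5 μg recombinant UGT protein (His-tag levels normalized) in Tris-HCl pH 7.4, 5 mM MgCl2, 5 mM saccharolactone, 2% DMSO to permeabilize membranes. Substrate at 100 or 200 μM, added in water. Started with 3 mM UDP-GlcUA, 60 min at 37°C, stopped with ethanol, then centrifuged. Glucuronide quantified by reversed-phase C18 HPLC against the substrate response; triplicates.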

Series [8] concerns the target T2, UDP-glucuronosyltransferase 1A9 (Homo sapiens, UniProt O60656).
T2 sequence (O60656 whole entry): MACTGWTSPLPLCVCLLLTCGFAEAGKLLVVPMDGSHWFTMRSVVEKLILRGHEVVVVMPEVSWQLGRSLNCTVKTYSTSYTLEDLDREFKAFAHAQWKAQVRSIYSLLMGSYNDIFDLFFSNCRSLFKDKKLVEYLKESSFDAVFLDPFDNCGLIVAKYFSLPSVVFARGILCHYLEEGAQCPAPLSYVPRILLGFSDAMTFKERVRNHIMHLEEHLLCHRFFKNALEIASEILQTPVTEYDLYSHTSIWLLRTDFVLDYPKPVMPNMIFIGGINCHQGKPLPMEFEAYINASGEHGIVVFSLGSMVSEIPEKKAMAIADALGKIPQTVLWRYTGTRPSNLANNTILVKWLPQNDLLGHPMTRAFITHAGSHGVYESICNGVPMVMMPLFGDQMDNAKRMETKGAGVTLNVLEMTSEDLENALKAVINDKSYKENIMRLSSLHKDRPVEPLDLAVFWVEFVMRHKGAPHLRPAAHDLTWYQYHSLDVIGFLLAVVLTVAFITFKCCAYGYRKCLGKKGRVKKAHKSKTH
Kind of series: Activity of human recombinant UGT1A9 expressed in baculovirus-infected Sf9 cells assessed as glucuronidation activity per mg of protein at 100 to 200 uM after 60 mins in presence of 3 mM UDP-GlcUA. The format is ADME. As to conditions: sf9, 1 h. The procedure, abridged:
as §4

Series [9] in a line: Drug metabolism in human small intestine microsomes assessed as glucuronidation activity at 0.1 mM for 60 mins in presence of 3 mM UDP-GlcUA. The format is ADME. To be noted: 1 h, 100 µM. The procedure, abridged: as §3

Here are results for 2 compounds from ChEMBL document CHEMBL3526062, “Role of human UDP-glucuronosyltransferases in the biotransformation of the triazoloacridinone and imidazoacridinone antitumor agents C-1305 and C-1311: highly selective substrates for UGT1A10” (Drug Metab Dispos, 2012).

One may read the Km as the concentration of substrate that gives half-maximal velocity.

Take `CCN(CC)CCNc1ccc2ncn3c4ccc(O)cc4c(=O)c1c23` [C-1311]: the Drug metabolism entry in the series with Liver microsome [1] is “metabolite_detected”; in [2] it was “metabolite_detected”; in series [6], “metabolite_detected”; in [7], 0.2 nmol/min/mg; in series [8] it was 0.2 nmol/min/mg; in [9] it was “metabolite_detected”. Further, the Michaelis-Menten constant (Km) at 1 h in [3] worked out at 159 µM. The Vmax/Km in [4] came to 5.2 µL/min; with Liver microsome [5], 4 µL/min.
`CN(C)CCCNc1ccc2nnn3c4ccc(O)cc4c(=O)c1c23`: the Drug metabolism result with Liver microsome [1] is “metabolite_detected”; in series [2], “metabolite_detected”; in [6], “metabolite_detected”; in series [7] it was 0.2 nmol/min/mg; in [8] it was 0.2 nmol/min/mg; in series [9], “metabolite_detected”. The Km at 1 h in [3] was 76.9 µM. Moreover, the Vmax/Km (in series [4]; in the series with Liver microsome [5]) was 5.4 µL/min in each case.
